# In the M2OR odorant receptor database:
# Target: T1, OR51B5 (Homo sapiens) (UniProt Q9H339)
# T1 sequence (whole entry): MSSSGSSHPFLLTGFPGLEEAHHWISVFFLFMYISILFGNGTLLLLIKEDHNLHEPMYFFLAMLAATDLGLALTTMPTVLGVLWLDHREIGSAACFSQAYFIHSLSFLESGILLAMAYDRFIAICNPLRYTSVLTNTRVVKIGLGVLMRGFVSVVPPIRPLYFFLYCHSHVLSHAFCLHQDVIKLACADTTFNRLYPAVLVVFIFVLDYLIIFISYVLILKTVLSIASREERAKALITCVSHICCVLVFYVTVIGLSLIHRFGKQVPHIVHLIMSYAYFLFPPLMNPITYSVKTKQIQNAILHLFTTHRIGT
# Conditions: stereoisomer not certain
# How it was run: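 Transient luciferase assays in mammalian cell lines were common, though methods varied by source. The values come from published papers and their supplementary material, with extra details from the original authors when needed. Responsive refers to a measured signal the original authors judged statistically different from baseline, and non-responsive (inactive) to the remainder.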
# 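Also: active if original authors judged signal statistically different from baseline.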
row,SMILES,odorant receptor agonist call
1,CC(C=O)Cc1ccc(C(C)(C)C)cc1 (centres undefined),inactive
2,CC1=CCC2CC1C2(C)C (centres undefined),inactive
3,Cc1ccc(C(C)C)cc1,inactive
4,CCCCCCCCCCCCCCCC(=O)[O-].[H+],inactive
5,COc1ccc2[nH]cc(CCNC(C)=O)c2c1,inactive
6,CC(O)C(=O)[O-].[H+] (centres undefined),inactive
7,CCC(C)CO (centres undefined),inactive
8,CCCCCCCCCCCCCC(=O)O,inactive
9,CCCCCCCCCC(=O)OC,inactive
10,C=C1CCC2CC1C2(C)C (centres undefined),inactive
11,Cc1cnc(C)cn1,inactive
12,CCCCCCCCCCCCCCCCCC(=O)OC,inactive
13,CCCCCCCCCCCC(=O)O,active
14,CCCCOCC(C)O (centres undefined),inactive
15,CCCCCCCCCCCC(=O)OCC,inactive
16,CCCCCCCCCCCCCC(=O)OC,inactive
17,CCCCC(=O)C(C)=O,inactive
18,CCCCCCCC(=O)[O-].[H+],inactive
19,CCC(O)CC,inactive
20,CC(=O)O,inactive
21,CCCCCCCCCCCCCCCCCC(=O)[O-].[H+],inactive
22,CCCCCCCCCCCCO,inactive
23,CC(C)=CCCC(C)=CCCC(C)=CCO,active
24,O=c1ccc2ccccc2o1,inactive
25,CCC(=O)O,inactive
26,CCCCCCCCCCCC(=O)OC,inactive
27,CCCCCCCC(=O)OCC,inactive
28,CCCCCCCCCCCCCCCC(=O)OCC,inactive
29,C=C(C)C1CC=C(C)CC1 (centres undefined),inactive
